Test results from ChEMBL document CHEMBL1155935, “Epoxydons and a pyrone from the marine-derived fungus Nigrospora sp. PSU-F5” (2008).
≈ marks a conversion by molar mass, not a printed value. Calls of active or inactive are those of the source. No cut-off for these calls is given here.

Assays:
[1] = test system: Staphylococcus aureus; assay: Antimicrobial activity against Staphylococcus aureus; assay type: functional
Procedure, shortened: (§1)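 Agar microdilution MIC. Compounds in DMSO, serially 2-fold diluted and mixed 1:100 into melted Mueller-Hinton agar, giving final concentrations of 0.03–128 µg/mL. Strains were S. aureus ATCC 25923 and MRSA SK1. Inocula were spotted onto the agar and incubated at 35 °C for 18 h. MIC was the lowest concentration preventing visible growth. Vancomycin was the positive control; DMSO agar was the growth control.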

[2] = test system: Staphylococcus aureus; assay: Antimicrobial activity against methicillin-resistant Staphylococcus aureus; assay type: functional; procedure, shortened: as §1

SMILES | Activity [1] | Activity [2] | MIC [1] [µg/mL] | MIC [2] [µg/mL]
COc1cc(/C(C)=C/CO)oc(=O)c1 | inactive | inactive |  | 
CC1=CC(=O)CC(C)(C)[C@H]1/C=C/C(C)=C\C(=O)O | inactive | inactive |  | 
O=C(O[C@H]1C(=O)C(CO)=C[C@@H](O)[C@@H]1O)c1cccc(O)c1 | inactive | inactive |  | 
C/C=C(\C)c1cc(OC)cc(=O)o1 | inactive | inactive |  | 
O=C1C(CO)=C[C@@H](O)[C@H]2O[C@@H]12 [EPOXYDON] |  |  | 128 (≈ 820 µM) | 128 (≈ 820 µM)
CC1=CC(=O)CC(C)(C)[C@@]1(O)/C=C/C(C)=C\C(=O)O | inactive | inactive |  | 
CC1=CC(=O)CC(C)(C)[C@@]1(O)/C=C/C(C)=C\C(=O)O[C@H]1C(=O)C(CO)=C[C@@H](O)[C@@H]1O [NIGROSPOXYDON A] |  |  | 64 (≈ 152 µM) | > 128
COC(=O)C(Cc1ccccc1)OC(CC(C)C)C(=O)O[C@H]1C(=O)C(CO)=C[C@@H](O)[C@@H]1O (stereo partly specified) | inactive | inactive |  | 
